Experiment [1] has as its target T1, Legumain (Homo sapiens, UniProt Q99538).
T1 sequence (Q99538 whole entry): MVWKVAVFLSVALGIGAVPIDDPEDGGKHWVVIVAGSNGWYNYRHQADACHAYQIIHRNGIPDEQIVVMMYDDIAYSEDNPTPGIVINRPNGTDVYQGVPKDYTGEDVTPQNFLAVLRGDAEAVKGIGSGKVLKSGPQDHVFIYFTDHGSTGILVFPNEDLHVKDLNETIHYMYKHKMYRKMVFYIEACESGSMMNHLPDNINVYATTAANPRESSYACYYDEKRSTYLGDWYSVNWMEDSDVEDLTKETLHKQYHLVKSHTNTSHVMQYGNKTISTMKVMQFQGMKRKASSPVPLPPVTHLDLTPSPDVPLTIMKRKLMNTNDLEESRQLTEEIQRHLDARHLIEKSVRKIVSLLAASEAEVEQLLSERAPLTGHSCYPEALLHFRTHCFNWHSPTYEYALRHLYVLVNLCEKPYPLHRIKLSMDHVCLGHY
The experiment is described as follows: Inhibition of recombinant human legumain using Z-Ala-Ala-Asn-MCA substrate measured every 2 mins for 60 mins by microplate reader analysis.

The target of experiment [2] is T2, Legumain (Homo sapiens) (UniProt Q99538).
T2 sequence (whole entry): T1 sequence (Q99538 whole entry)
The experiment in a line: Inhibition of legumain in human MCF7 cells using Z-Ala-Ala-Asn-MCA substrate at 30 uM incubated for 24 hrs by microplate reader analysis. It is filed as cell-based. Put shortly:
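MCF7 cells incubated with compound at 37 °C for 24 h. Media then removed, cells washed with assay buffer and lysed. Intracellular legumain activity read in the lysate with fluorogenic substrate. Run in triplicate.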

A short description of experiment [3]: Cytotoxicity against human DU145 cells assessed as cell viability at 30 uM incubated for 96 hrs by MTT assay. It is filed as functional. The note with it: DU-145, 96 h, read-out: Activity. Put shortly: (§1)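 MTT viability read-out after 96 h exposure. Compared with DMSO vehicle control. n = 6.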
Experiment [4] has as its target Cathepsin B (Homo sapiens, UniProt P07858). The experiment is described as follows: Inhibition of recombinant cathepsin B (unknown origin) using Z-Leu-Arg-AMC fluorogenic substrate.
The nature of experiment [5]: Cytotoxicity against human PC3 cells assessed as cell viability at 30 uM incubated for 96 hrs by MTT assay. The experiment is classed as functional. The note with it: PC-3, 96 h, read-out: Activity. Put shortly:
as §1

For experiment [6], the target named is Cathepsin S (Homo sapiens, UniProt P25774). The experiment is described as follows: Inhibition of recombinant cathepsin S (unknown origin) using ZVVR-AMC fluorogenic substrate.
The target in experiment [7] is T3, Caspase-3 (Homo sapiens, UniProt P42574).
T3 sequence (P42574 whole entry): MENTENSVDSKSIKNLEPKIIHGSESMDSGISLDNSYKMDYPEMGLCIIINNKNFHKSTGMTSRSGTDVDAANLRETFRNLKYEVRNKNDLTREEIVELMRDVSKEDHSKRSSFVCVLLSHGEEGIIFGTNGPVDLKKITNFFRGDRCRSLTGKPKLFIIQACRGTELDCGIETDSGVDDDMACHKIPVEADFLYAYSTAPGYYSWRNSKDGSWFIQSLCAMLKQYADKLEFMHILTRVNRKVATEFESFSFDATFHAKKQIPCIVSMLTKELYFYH
The experiment is described as follows: Inhibition of recombinant caspase 3 (unknown origin) using DEVD-AFC fluorogenic substrate.

The subject of experiment [8] is T47D. The experiment in a line: Cytotoxicity against human T47D cells assessed as cell viability at 30 uM incubated for 96 hrs by MTT assay. The experiment is classed as functional. The note with it: read-out: Activity. A digest of the protocol: as §1
Experiment [9] addresses T4, Ubiquitin carboxyl-terminal hydrolase 17 (Homo sapiens, UniProt Q6R6M4).
T4 sequence (Q6R6M4 whole entry): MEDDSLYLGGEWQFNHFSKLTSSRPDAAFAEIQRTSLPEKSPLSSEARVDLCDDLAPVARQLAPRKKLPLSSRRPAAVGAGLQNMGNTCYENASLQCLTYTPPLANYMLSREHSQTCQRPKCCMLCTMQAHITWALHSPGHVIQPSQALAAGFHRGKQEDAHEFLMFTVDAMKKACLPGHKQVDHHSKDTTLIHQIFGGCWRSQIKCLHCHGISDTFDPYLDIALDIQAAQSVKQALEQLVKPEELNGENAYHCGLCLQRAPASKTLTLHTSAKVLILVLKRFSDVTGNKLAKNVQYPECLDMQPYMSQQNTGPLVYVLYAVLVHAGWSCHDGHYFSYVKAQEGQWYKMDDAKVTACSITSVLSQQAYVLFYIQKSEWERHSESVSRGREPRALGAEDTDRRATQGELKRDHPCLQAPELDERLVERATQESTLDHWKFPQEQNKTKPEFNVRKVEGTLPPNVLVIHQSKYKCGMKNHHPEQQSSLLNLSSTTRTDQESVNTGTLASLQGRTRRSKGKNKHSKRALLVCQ
The experiment in a line: Inhibition of USP17 in human HEK293T cells using fluorogenic substrate ub-rhodamine110 preincubated for 30 mins followed by substrate addition measured every 4 mins for 1 hr by microplate reader analysis. The experiment is classed as cell-based, HEK-293T.

Experiment [10] can be described thus: Cytotoxicity against human MCF10A cells assessed as cell death at 150 uM incubated for 96 hrs by MTT assay. The note with it: MCF-10A. It is filed as functional.
In experiment [11] the target is Caspase-8 (Homo sapiens, UniProt Q14790). The experiment in a line: Inhibition of recombinant caspase 8 (unknown origin) using IETD-AFC fluorogenic substrate.
The target in experiment [12] is T2, Legumain (Homo sapiens). The experiment is described as follows: Inhibition of legumain in human MCF7 cells using Z-Ala-Ala-Asn-MCA substrate at 30 uM incubated for 48 hrs by microplate reader analysis. It is filed as cell-based.
Experiment [13] relates to MCF7. The experiment in a line: Antimetastatic activity in human MCF7 cells assessed as inhibition of colony formation efficiency at 5 uM after 2 weeks by soft agar anchorage-independent growth assay. As to conditions: MCF7, 336 h. The experiment is classed as functional. A digest of the protocol:
(§2)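 Soft agar anchorage-independent colony formation in MCF7 and PC3 cells over 2 weeks. Compound and media refreshed every 4 days. Colonies quantified relative to DMSO vehicle-treated cells. n = 5.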

Experiment [14] has as its system MCF7. The experiment is described as follows: Cytotoxicity against human MCF7 cells assessed as cell death at 30 uM incubated for 96 hrs by MTT assay. The experiment is classed as functional. The note with it: MCF7, 96 h. A digest of the protocol: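 MCF7 breast cancer cells were exposed to compound for 96 h, with DMSO vehicle as the control. Viability was read by MTT assay, n = 6.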

The nature of experiment [15]: Antimetastatic activity in human PC3 cells assessed as inhibition of colony formation efficiency at 2.5 uM after 2 weeks by soft agar anchorage-independent growth assay. The note with it: PC-3, 336 h. The experiment is classed as functional. A digest of the protocol:
as §2

Active and inactive are the calls of the source. No cut-off for these calls is given here.

Caspase-8, sequence (Q14790 217-374 limits assumed): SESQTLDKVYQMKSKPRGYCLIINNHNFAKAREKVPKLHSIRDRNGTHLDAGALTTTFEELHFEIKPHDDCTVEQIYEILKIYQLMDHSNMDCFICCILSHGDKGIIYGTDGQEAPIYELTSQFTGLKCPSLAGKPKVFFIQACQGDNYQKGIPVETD
Caspase-8, sequence (Q14790 385-479 limits assumed): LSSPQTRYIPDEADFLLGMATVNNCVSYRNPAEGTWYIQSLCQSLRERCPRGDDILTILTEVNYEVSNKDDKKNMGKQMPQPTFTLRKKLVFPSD
Cathepsin S, sequence (P25774 whole entry): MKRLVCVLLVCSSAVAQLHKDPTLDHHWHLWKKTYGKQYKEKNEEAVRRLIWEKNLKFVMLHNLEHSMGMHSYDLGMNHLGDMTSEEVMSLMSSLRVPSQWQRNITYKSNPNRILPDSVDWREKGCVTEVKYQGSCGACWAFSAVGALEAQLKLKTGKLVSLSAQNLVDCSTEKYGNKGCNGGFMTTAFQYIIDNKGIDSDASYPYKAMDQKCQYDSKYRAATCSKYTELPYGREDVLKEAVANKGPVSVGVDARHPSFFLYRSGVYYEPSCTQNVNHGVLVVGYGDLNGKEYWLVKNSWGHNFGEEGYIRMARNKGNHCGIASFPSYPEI

As to `N#C[C@H](CC(N)=O)NC(=O)[C@@H]1CCCN1S(=O)(=O)c1ccc(C(F)(F)F)cc1`, the IC50 in experiment [1] is 332 nM. The inhibition in experiment [2] amounted to 0%.

`N#C[C@H](CC(N)=O)NC(=O)[C@@H]1CCCN1S(=O)(=O)c1ccc(Cl)cc1Cl`: the IC50 in experiment [1] came to 593 nM. Moreover, the inhibition in [2] is 0%.

Consider `CC(C)Oc1ccc(-c2ccc(S(=O)(=O)N3CCC[C@H]3C(=O)N[C@H](C#N)CC(N)=O)cc2)cc1`, for which the IC50 in [1] is 969 nM. Moreover, the inhibition in [2] was determined as 49%.

On to `Cc1ccc(-c2ccc(S(=O)(=O)N3CCC[C@H]3C(=O)N[C@H](C#N)CC(N)=O)cc2)cc1`, for which, in [1], the IC50 came out at 32 nM. The same molecule gave an inhibition in experiment [2] of 0%.

As for `CCOc1ccc(-c2ccc(S(=O)(=O)N3CCC[C@H]3C(=O)N[C@H](C#N)CC(N)=O)cc2)cc1`, the IC50 in [1] was 73 nM. In addition, in experiment [2], the inhibition came out at 90%.

As to `N#Cc1ccc(-c2ccc(S(=O)(=O)N3CCC[C@H]3C(=O)N[C@H](C#N)CC(N)=O)cc2)cc1`, the IC50 in experiment [1] is 33 nM. Also, in [2], the inhibition came to 0%.

For the molecule `N#C[C@H](CC(N)=O)NC(=O)[C@@H]1CCCN1S(=O)(=O)c1ccc(-c2ccc3c(c2)OCO3)cc1`, the half-inhibitory concentration (IC50) in experiment [1] came out at 49 nM. In addition, the inhibition in experiment [2] was determined as 49%.

In the case of `N#C[C@H](CC(N)=O)NC(=O)[C@@H]1CCCN1S(=O)(=O)c1ccc(Cl)cc1`, the concentration for half-maximal inhibition (IC50) in experiment [1] is 73 nM. The same molecule came in with an inhibition in [2] of 0%.

As to `N#C[C@H](CC(N)=O)NC(=O)[C@@H]1CCCN1S(=O)(=O)c1ccc(Br)cc1`, the IC50 in experiment [1] came out at 282 nM. The molecule also came in with an inhibition in [2] of 0%.

Turning to `N#C[C@H](CC(N)=O)NC(=O)[C@@H]1CCCN1S(=O)(=O)c1ccc(-c2ccc(Cl)cc2)cc1`, in [1], the half-maximal inhibitory concentration (IC50) is 45 nM. This molecule also yielded an inhibition in experiment [2] of 64%.

`CC(C)(C)c1ccc(-c2ccc(S(=O)(=O)N3CCC[C@H]3C(=O)N[C@H](C#N)CC(N)=O)cc2)cc1`: the viability at 30 µM in experiment [3], in [5] and in [8] was greater than 50% each time. Besides, the concentration for half-maximal inhibition (IC50) in experiment [4] is greater than 50000 nM; in [6], greater than 50000 nM; in [7], greater than 50000 nM; in experiment [9], greater than 50000 nM; in experiment [1] it was 71 nM; in [11] it was greater than 50000 nM. In experiment [10], the mortality at 150 µM is 0%. The same molecule registered an inhibition in experiment [2] of 90%. Moreover, in [12], the inhibition entry is “Active”. Besides, the inhibition at 5 µM in experiment [13] worked out at 50%. The mortality at 30 µM in experiment [14] is 81%. Besides, in experiment [15], the inhibition at 2.5 µM came to 50%.

Regarding `N#C[C@H](CC(N)=O)NC(=O)[C@@H]1CCCN1S(=O)(=O)c1ccc(-c2cccc(F)c2)cc1`, the half-inhibitory concentration (IC50) in experiment [1] came to 47 nM. The same molecule returned an inhibition in [2] of 42%.

On to `COc1ccc(-c2ccc(S(=O)(=O)N3CCC[C@H]3C(=O)N[C@H](C#N)CC(N)=O)cc2)cc1`, for which the IC50 in experiment [4] was greater than 50000 nM; in [6], greater than 50000 nM; in experiment [7], greater than 50000 nM; in [9], greater than 50000 nM; in experiment [1] it was 6 nM; in [11], greater than 50000 nM. In addition, the mortality at 150 µM in experiment [10] was determined as 0%. The molecule also registered an inhibition in [2] of 90%. Further, the mortality at 30 µM in [14] stood at 58%.

As to `N#C[C@H](CC(N)=O)NC(=O)[C@@H]1CCCN1S(=O)(=O)c1ccc(-c2ccc(F)cc2)cc1`, the concentration for half-maximal inhibition (IC50) in [1] was determined as 33 nM. The inhibition in experiment [2] came out at 40%.

For the molecule `N#C[C@H](CC(N)=O)NC(=O)[C@@H]1CCCN1S(=O)(=O)c1ccc(F)cc1`, in [1], the IC50 amounted to 269 nM. The inhibition in [2] was determined as 0%.

On to `COc1ccc(S(=O)(=O)N2CCC[C@H]2C(=O)N[C@H](C#N)CC(N)=O)cc1`, for which the IC50 in [1] was greater than 10000 nM.

In the case of `CCc1ccc(-c2ccc(S(=O)(=O)N3CCC[C@H]3C(=O)N[C@H](C#N)CC(N)=O)cc2)cc1`, the IC50 in experiment [1] worked out at 71 nM. In [2], the inhibition was found to be 42%.

On to `CC(C)c1ccc(-c2ccc(S(=O)(=O)N3CCC[C@H]3C(=O)N[C@H](C#N)CC(N)=O)cc2)cc1`, for which the IC50 in experiment [1] came to 5 nM. The molecule also had an inhibition in [2] of 75%.

Turning to `N#C[C@H](CC(N)=O)NC(=O)[C@@H]1CCCN1S(=O)(=O)c1ccc(-c2ccc(C(F)(F)F)cc2)cc1`, in experiment [1], the IC50 is 121 nM. The molecule further returned an inhibition in [2] of 52%.

On to `N#C[C@H](CC(N)=O)NC(=O)[C@@H]1CCCN1S(=O)(=O)c1ccc(-c2ccccc2Cl)cc1`, for which, in [1], the 50% inhibitory concentration (IC50) came to 35 nM. This molecule came in with an inhibition in [2] of 29%.

In the case of `N#C[C@H](CC(N)=O)NC(=O)[C@@H]1CCCN1S(=O)(=O)c1ccc(-c2ccccc2)cc1`, the IC50 in experiment [4] is greater than 50000 nM; in experiment [6], greater than 50000 nM; in experiment [7], greater than 50000 nM; in experiment [9], greater than 50000 nM; in [1] it was 12 nM; in [11], greater than 50000 nM. Further, the mortality at 150 µM in experiment [10] stood at 0%. The same molecule came in with an inhibition in experiment [2] of 47%. The mortality at 30 µM in [14] was 45%.
